Screening data from PubChem.
FN deposit inh: inhibitors of fibronectin matrix deposition, primary screen, AH1F cells, Alexa488-fibronectin fluorescence, plate reader | AH1F fibroblasts, overnight | inhibition, % at 12.6 µM | 350,000 tested, 0.086% active;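 active = mean inhibition across replicates of 30% or more, regardless of how many single replicates reach that level; inconclusive = mean under 30% yet at least half of replicates reach 30%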;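 note: positive control wells lacked labelled fibronectin entirely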
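test system = AH1F fibroblasts assembling fluorescent fibronectin matrix | quantity = 10000 AH1F cells per well | buffer or medium = DMEM plus 2% serum, read in PBS | doses = single dose, pinned | incubation = 1 h cell attachment, overnight exposure to compound and label | detection = fluorescence at 485 nm excitation, 525 nm emission | read-out basis = inhibition from reduced deposited-fibronectin fluorescence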
Shn3 3UTR inh: reduction of Shn3 3'UTR firefly luciferase signal, primary screen, Schnurri-3 inhibitor project, cell-based, Clone20 osteoblasts, set 2. inhibition, % at 12.5 µM. Clone20 osteoblast Shn3 3'UTR firefly luciferase, 24 h. 360,000 tested, 0.52% active;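 active = mean inhibition of at least 75% with every replicate also reaching 75%; inconclusive = mean inhibition at least 75% but some replicate below; inactive = mean inhibition below 75%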;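 note: 0% = median of neutral control wells and 100% = pilot-screen positive control compound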
EWS-Fli inh: EWS/Fli-driven NR0B1 reporter inhibitors, primary screen, A673 cells, NR0B1 luciferase, luminescence, MLPCN library; inhibition, % at 12.6 µM; 350,000 tested, 0.67% active; AID 651661, 2012; viability-normalised;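 active = mean inhibition of at least 50% after viability correction, with every replicate also passing that limit; inconclusive = mean reaches 50% but only one of two replicates passes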;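 note: firefly luciferase signal divided by Alamar Blue viability fluorescence both relative to DMSO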
PAX8 inh HTS: inhibitors of PAX8-driven TPO luciferase reporter, primary screen, RMG-I cells, single concentration | SteadyGlo, 24 h | inhibition, % at 12.6 µM | 360,000 tested, 1.2% active | AID 652154, 2013;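 active = mean replicate inhibition at least 60% with every replicate also reaching 60%; inconclusive = only one of the two criteria is met; inactive = mean below 60% and not all replicates reaching 60%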;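 note: luciferase light reporting Pax8 driven TPO promoter activity; plate controls were median of neutral control wells for no effect and mitoxantrone controls for full effect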
EBV LMP1 NFkB: EBV LMP1-driven NF-kappaB luciferase reporter inhibitors, primary screen, cell-based, luminescence, single point; LMP1-induced NF-kappaB luciferase reporter cells; inhibition, % at 12.5 µM; 350,000 tested, 0.69% active; AID 504558, 2011; in the data active = inhibition above about 41%; inconclusive = no clear call, values can overlap the other calls;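 note: 0% = neutral control wells and 100% = reference inhibitor control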
aSyn UTR inh: MLPCN primary screen, SNCA 5' untranslated region; inhibition, % (tested at 7.5 µM); alpha-synuclein 5'UTR reporter, inhibitor activity; 300,000 tested, 0.82% active; in the data active = inhibition above about 60%; inconclusive = no clear call, values can overlap the other calls;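 note: H4 neuroglioblastoma cells stably carrying SNCA 5'UTR luciferase fusion; 0% = DMSO wells and 100% = positive control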
Numbers without * were called inactive. A selection: hits, their analogues and other compounds. The true share with any hit is near 2.1%.

Cc1cccc(N2CCN(C(=O)c3ccc(N4CCCC4=O)cc3)CC2C)c1 (stereo unspecified) was read as FN deposit inh -1, Shn3 3UTR inh 2, PAX8 inh HTS 9, EBV LMP1 NFkB 3 and aSyn UTR inh 1.
C[C@H](CO)N1C[C@H](C)[C@H](CN(C)C(=O)Nc2ccccc2)Oc2ccc(NC(=O)Nc3ccc(C(F)(F)F)cc3)cc2C1=O was read as EWS-Fli inh 0 and PAX8 inh HTS 74*.
O=C(Nc1ccc(N2CCCC2)c(Cl)c1)c1ccc([N+](=O)[O-])cc1 was read as FN deposit inh 12, Shn3 3UTR inh -1, EWS-Fli inh -29, PAX8 inh HTS 8, EBV LMP1 NFkB 1 and aSyn UTR inh -53.
COc1ccc2nc(S(=O)Cc3ncc(C)c(OC)c3C)[nH]c2c1 (stereo unspecified) was read as FN deposit inh -3, Shn3 3UTR inh -3, EWS-Fli inh 2, PAX8 inh HTS 26, EBV LMP1 NFkB 84* and aSyn UTR inh -41.
Screening C[C@@H]1CCCCO[C@@H](CN(C)S(=O)(=O)c2ccc(F)cc2)[C@H](C)CN([C@@H](C)CO)C(=O)c2cc(NS(=O)(=O)c3ccccc3)ccc2O1 returned EWS-Fli inh -8 and PAX8 inh HTS -9.
`C[C@H]1CN([C@@H](C)CO)C(=O)c2cc(C#CC3CC3)cnc2O[C@H]1CN(C)Cc1ccccn1` gave FN deposit inh 4 and EWS-Fli inh 6.
For Cc1cc(C)c2nc(NNC(=O)c3ccc(S(=O)(=O)N4CCCC(C)C4)cc3)sc2c1 (stereo unspecified) the results were FN deposit inh 5, Shn3 3UTR inh 59, EWS-Fli inh 9, EBV LMP1 NFkB 3 and aSyn UTR inh 73*.
`CNS(=O)(=O)c1cccc(C(=O)OCc2cc(C(C)=O)ccc2OC)c1` gave FN deposit inh -19, Shn3 3UTR inh 82*, EWS-Fli inh 1, PAX8 inh HTS -15, EBV LMP1 NFkB 1 and aSyn UTR inh 3.
For CCOCCOC(=O)C(C)Oc1ccc(Oc2nc(Cl)ccc2Cl)cc1 (stereo unspecified) the results were FN deposit inh -11, Shn3 3UTR inh 5, EWS-Fli inh 14, PAX8 inh HTS 5, EBV LMP1 NFkB 1 and aSyn UTR inh 7.
`CCOC(=O)C(=Cc1ccc(Br)cc1)C(=O)OCC` gave FN deposit inh 7, Shn3 3UTR inh -10, EWS-Fli inh inconclusive, PAX8 inh HTS 17, EBV LMP1 NFkB 6 and aSyn UTR inh -121.
`O=C1CCCCC1Sc1nnc(-c2ccc3c(c2)OCO3)o1` (stereo unspecified) gave FN deposit inh -10, Shn3 3UTR inh 25, EWS-Fli inh 30, PAX8 inh HTS 22, EBV LMP1 NFkB 56* and aSyn UTR inh 33.
Cc1cc(C)nc(SCC(=O)OCN2C(=O)c3ccccc3C2=O)n1 was read as Shn3 3UTR inh -7, EBV LMP1 NFkB 85* and aSyn UTR inh -3.
`O=C(C[C@@H]1C=C[C@H](NC(=O)Nc2cc(F)ccc2F)[C@H](CO)O1)NCc1ccccn1` gave EWS-Fli inh 4 and PAX8 inh HTS -8.
Screening O=S(=O)(O)c1cccc2c(N=Nc3ccc(O)c4ncccc34)cccc12 returned Shn3 3UTR inh 3, EBV LMP1 NFkB 1 and aSyn UTR inh 9.
Screening Cc1cccc(C)c1-n1c(C)cc(/C=N\Nc2ccc([N+](=O)[O-])cn2)c1C returned Shn3 3UTR inh 2, EBV LMP1 NFkB 1 and aSyn UTR inh -20.
For O=C1CC(Sc2nnc(-c3ccccc3)o2)C(=O)N1c1ccccc1 (stereo unspecified) the results were FN deposit inh 9, Shn3 3UTR inh 32, PAX8 inh HTS 72*, EBV LMP1 NFkB -5 and aSyn UTR inh -15.
For COc1ccc(C[C@H](N)C(=O)N[C@H]2[C@@H](O)[C@H](n3cnc4c(N(C)C)ncnc43)O[C@@H]2CO)cc1 the results were FN deposit inh 25, Shn3 3UTR inh 5, EWS-Fli inh 6, PAX8 inh HTS 117* and EBV LMP1 NFkB -21.
For COc1ccc(NC(=O)Nc2ccc3c(c2)CC(=O)N([C@@H](C)CO)C[C@@H](C)[C@@H](CN(C)Cc2ccc(Oc4ccccc4)cc2)O3)cc1 the results were EWS-Fli inh 24 and PAX8 inh HTS 98*.
OC[C@@H]1[C@@H](c2ccc(-c3ccc(F)cc3)cc2)[C@H]2CN(Cc3cccnc3)CCCCN12 was read as EWS-Fli inh -16 and PAX8 inh HTS -6.
`COc1ccc(CN(C)C[C@H]2OCCCC[C@H](C)Oc3ccc(N(C)C)cc3C(=O)N([C@H](C)CO)C[C@@H]2C)cc1` gave EWS-Fli inh 7 and PAX8 inh HTS -3.
`CCCC(=O)N1CC2(C1)CN(C(=O)C1CCOCC1)[C@H](CO)c1[nH]c3cc(OC)ccc3c12` gave EWS-Fli inh -10 and PAX8 inh HTS -15.
`Cc1ccccc1C(=O)N1CCN(c2ccc(NC(=O)c3ccc([N+](=O)[O-])o3)cc2)CC1` gave FN deposit inh -3, Shn3 3UTR inh 99*, EWS-Fli inh 61*, PAX8 inh HTS 9, EBV LMP1 NFkB -1 and aSyn UTR inh -168.
For COc1ccc2c3c([nH]c2c1)[C@@H](CO)N(C(=O)C1CC1)CC31CN(Cc2nccs2)C1 the results were EWS-Fli inh -3 and PAX8 inh HTS 86*.
Screening COC(=O)c1ccc(COc2ccc(/C=N/Nc3cccc(C(=O)O)c3)cc2)cc1 returned FN deposit inh -6, Shn3 3UTR inh -37, EWS-Fli inh -38, PAX8 inh HTS -26, EBV LMP1 NFkB -7 and aSyn UTR inh -84.
For COc1ccccc1S(=O)(=O)N(C)C[C@@H]1Oc2cc(C#CCC3CCCC3)ccc2S(=O)(=O)N([C@@H](C)CO)C[C@H]1C the results were FN deposit inh 6, EWS-Fli inh -3 and PAX8 inh HTS 73*.
`CC(C)[C@H](N)C(=O)N[C@H]1CCC2C3CC=C4C[C@@H](O)CC[C@]4(C)C3CC[C@@]21C` (stereo partly specified) gave FN deposit inh 2, Shn3 3UTR inh 20, EWS-Fli inh 53*, PAX8 inh HTS 29 and EBV LMP1 NFkB -26.
For Cc1cccc(C)c1NC(=O)NCc1ccco1 the results were FN deposit inh -1, Shn3 3UTR inh 10, EWS-Fli inh -12, PAX8 inh HTS 5, EBV LMP1 NFkB -3 and aSyn UTR inh -5.
For CC(C)(C)OC(=O)NCCCC[C@H](NC(=O)c1nc[nH]c1C(=O)N[C@@H](CCCCNC(=O)OC(C)(C)C)C(=O)OC(C)(C)C)C(=O)OC(C)(C)C the results were FN deposit inh 16, Shn3 3UTR inh 12, EWS-Fli inh 17, PAX8 inh HTS 76*, EBV LMP1 NFkB 16 and aSyn UTR inh 35.
